Screens (PubChem BioAssay)
A selection: hits, their analogues and other compounds. The true share with any hit is near 3.1%.
OX1R antag-1 – blocks the human orexin 1 receptor | O43613 | CHO/OX1R cells, Fluo-8 calcium fluorescence, orexin A | inhibition, % at 5 µM | actives 0.43% (n = 330,000) | AID 434989;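 active = inhibition above its plate's threshold, mean inhibition of all tested compounds on the plate plus 3 SD, cut at about 37% in these data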;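 note: 0% = orexin A challenge wells and 100% = SB-334867-A antagonist wells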
Target sequence (O43613 whole entry, looked up): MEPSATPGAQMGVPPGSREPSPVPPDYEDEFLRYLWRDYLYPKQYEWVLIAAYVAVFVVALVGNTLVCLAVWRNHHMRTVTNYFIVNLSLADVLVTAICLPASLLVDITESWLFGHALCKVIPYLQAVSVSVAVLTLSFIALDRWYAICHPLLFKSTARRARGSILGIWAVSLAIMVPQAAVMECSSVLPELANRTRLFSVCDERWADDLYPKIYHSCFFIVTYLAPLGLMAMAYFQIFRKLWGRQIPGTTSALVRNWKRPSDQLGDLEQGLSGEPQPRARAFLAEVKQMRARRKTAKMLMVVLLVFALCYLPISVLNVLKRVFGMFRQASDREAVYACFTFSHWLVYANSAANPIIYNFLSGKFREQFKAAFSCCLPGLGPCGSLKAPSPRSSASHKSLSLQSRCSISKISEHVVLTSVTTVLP
OX1R antag-2 – OX1R (human) antagonism | actives 1.8% (n = 330,000) | OX1R-expressing cells, FRET antagonist read-out | inhibition, % at 6.6 µM | O43613 | AID 485270; in the data active = inhibition mostly above about 38%, no sharp cut-off; inactive = mostly below about 40%;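 note: 0% = agonist challenge alone and 100% = reference antagonist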
GPR7 antagonist – antagonists of human GPR7 (neuropeptides B/W receptor 1); actives 1.1% (n = 290,000); AID 1861; GPR7-expressing cells, fluorescence antagonist assay; P48145; inhibition, % at 4.4 µM; in the data active = inhibition above about 16%, passing the limit was not always enough;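 note: cells stimulated with the agonist NPW; 0% = agonist with vehicle and 100% = vehicle without agonist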
CHO parental Ca – counter-screen: ATP calcium response change in parental CHO cells; actives 0.63% (n = 330,000); parental CHO-K1, ATP-induced calcium, Fluo-8 fluorescence; inhibition, % at 5.6 µM; AID 463079;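 active = inhibition above that plate's mean sample inhibition plus 3 SD, cut at about 26% in these data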;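 note: 0% = ATP-challenged DMSO wells and 100% = DMSO wells without ATP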
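Material: parental CHO cells / Compound: single nominal dose of 5.6 µM per compound / Signal: Fluo-8 fluorescence / Replicates: singlicate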
GalR3 antag – antagonists of human GalR3; AID 651719; actives 0.44% (n = 360,000); inhibition, % at 3 µM; HEK293 GalR3-CNG cAMP membrane potential fluorescence; galR3 body fused to GalR1 C-terminus;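 active = inhibition above the screen-wide average plus 3 SD, cut at about 13% in these data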;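 note: forskolin and galanin both at EC90 stimulate the cells; cAMP rise reported by CNG channel membrane potential dye signal; 0% = forskolin plus galanin with DMSO and 100% = forskolin alone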
OX1R HTRF conf – confirmation of human orexin 1 receptor antagonists, HTRF format; actives 49% (n = 1,800); inhibition, % at 6.6 µM; OX1R-expressing cells, HTRF antagonist assay; shares compounds with OX1R antag-2; in the data active = inhibition above about 55%;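 note: CHO cells expressing OX1R stimulated with orexin A at about EC80; 0% = agonist challenge alone and 100% = reference antagonist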
CHO-K1 HTRF – counter-screen: parental CHO-K1 HTRF response. inhibition, % at 6.6 µM. AID 493232. shares compounds with OX1R antag-2. parental CHO-K1 cells, HTRF counterscreen. actives 48% (n = 1,800); in the data active = inhibition above about 17%;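 note: 0% = agonist challenge with vehicle and 100% = vehicle alone without agonist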
An asterisk follows results filed as active; . = no result shown.

SMILES	OX1R antag-1	OX1R antag-2	GPR7 antagonist	CHO parental Ca	GalR3 antag	OX1R HTRF conf	CHO-K1 HTRF
Cc1ccc(S(=O)(=O)NC2=C(N3CCN(Cc4ccccc4)CC3)C(=O)c3ccccc3C2=O)cc1	-30	24	4	-18	-2	.	.
O=C1c2ccc([N+](=O)[O-])cc2C(=O)N1c1ccc([N+](=O)[O-])cn1	2	95*	.	12	1	41	63*
COc1ccc2cc(C(=O)N3CCN(c4ccccc4OC)CC3)[nH]c2c1	1	20	-12	-13	-10	.	.
C=C1C(=O)CC2=C1[C@](Cc1ccc(F)cc1)(C(=O)OC)N(C(=O)c1ccccc1)C2	.	.	.	.	-5	.	.
CC1=CC(=O)C(C(C)=Nc2ccccc2[N+](=O)[O-])C(=O)O1 (configuration not stated)	.	.	.	.	-2	.	.
CCOc1ccc2c(c1)S/C(=C\c1cccs1)C(=O)N2	8	81*	-11	-13	1	72*	5
COC(=O)C(C(=O)OC)c1ncccc1NS(=O)(=O)c1ccc(C)cc1	.	.	.	.	-7	.	.
O=C(N=Nc1c(O)[nH]c2ccccc12)c1cccs1	5	108*	2	-16	-5	101*	18*
O=C(Nc1ccc(F)cc1)C(Sc1nnc2ccccn12)c1ccccc1 (configuration not stated)	-17	15	-10	-2	1	.	.
O=c1sc(Nc2ccccc2)nc2ccsc12	15	85*	-9	-15	-4	92*	9
CC(SCC(=O)Nc1ccccc1)c1nc2ccccc2c(=O)[nH]1 (configuration not stated)	-11	12	-5	-15	-3	.	.
CCc1nc2ccc(C(=O)Nc3cccc(C(C)=O)c3)cc2nc1CC	1	81*	-8	-19	-7	33	5
COc1ccc(NC(=S)Nc2ccc3nsnc3c2)cc1	-28	88*	8	-15	-11	44	40*
Cc1cc(C=C2C(=O)c3ccccc3C2=O)c(C)n1C	10	92*	-3	-8	-2	38	14
C=CCn1c(C)nnc1SCC(=O)Nc1oc(C)c2c(C)n[nH]c(=O)c12	-8	34	.	-2	-2	.	.
CC(C)(C)OC(=O)N1CCC(NC(=O)c2[nH]c(C(F)(F)F)nc2-c2ccccc2)CC1	.	.	.	.	-3	.	.
COC1OC(c2ccccc2)=C(c2cnc(N)nc2)c2ccc(F)cc21 (configuration not stated)	.	.	.	.	-10	.	.
COc1ccc(C(=O)CN2CCN(CCN3C(=O)c4cccc5cccc(c45)C3=O)CC2)cc1	-32	91*	.	-23	1	36	21*
COc1ccc2c(c1O)Cc1ccccc1C2=O	-19	11	-4	-10	.	.	.
CC(C)(C)c1cc[n+](-c2nc([O-])sc2C=O)cc1	19	79*	-1	-8	0	72*	74*
O=C(Nc1nnc(-c2ccc3c(c2)CCCC3)o1)c1c(F)cccc1F	-9	19	-3	-5	-3	.	.
O=C(Nc1ncccn1)c1cc([N+](=O)[O-])cc([N+](=O)[O-])c1	-2	107*	-3	4	3	58*	72*
O=C(NC(=S)Nc1cccc(O)c1)C12CC3CC(CC(C3)C1)C2	.	.	.	.	-6	.	.
Cc1ccc(-c2nc3cc(Cl)ccc3o2)cc1	-10	12	2	-3	1	.	.
COc1ccc(-c2nn(CCC(=O)O)cc2/C=C2\SC(N)=NC2=O)cc1	22	77*	-6	0	-1	41	31*
SMILES	OX1R antag-1	OX1R antag-2	GPR7 antagonist	CHO parental Ca	GalR3 antag	OX1R HTRF conf	CHO-K1 HTRF
COc1ccc2nc3sc(C(=O)NCCCN4CCc5ccccc5C4)cc3cc2c1	-18	80*	-7	-20	1	29	20*
N#Cc1cccc(C(=O)C(=O)N2CCC(Cc3ccccc3)CC2)c1	.	.	.	.	-7	.	.
Oc1ccc(NC(=S)N=Nc2c(O)[nH]c3ccccc23)cc1	-4	92*	-2	-7	4	80*	7
COc1ccc(-c2c(-c3ccccc3OC)sc3ccccc23)cc1F	.	.	.	.	-7	.	.
O=C(c1cc([N+](=O)[O-])cc([N+](=O)[O-])c1)N(c1ccccn1)c1ccccn1	5	103*	-10	8	-1	49	72*
C[C@H]1CN([C@@H](C)CO)C(=O)CCCn2nncc2CO[C@@H]1CN(C)S(=O)(=O)c1cccs1	.	.	.	.	-2	.	.
COc1ccc(NC(=O)c2cc3ccc(O)cc3o/c2=N\O)cc1	9	85*	14	-2	-12	76*	9
COc1ccc(C[C@H]2CN3C(=NC[C@@H]3C(C)C)N2CCNC(=O)CCC2CCCCC2)cc1	-20	31	9	-26	-5	.	.
O=[N+]([O-])c1cnccc1Nc1ccc(F)cc1	-16	127*	-12	6	-1	36	33*
O=C(NCc1ccco1)NC(=O)c1csc([N+](=O)[O-])c1	-17	26	-8	7	-3	.	.
C/C(CC(=O)Nc1c(C)cc(C)cc1C)=N\NC(=O)Cc1ccccc1	-26	16	-2	-19	-7	.	.
O=C(NN1C(=O)/C(=C/c2ccc(O)c([N+](=O)[O-])c2)SC1=S)c1ccccc1Cl	-29	112*	-5	-15	-4	55*	17*
Cn1c2ccccc2c(=O)c2cc(C#Cc3ccccn3)ccc21	29	90*	5	-10	-6	94*	11
CCN(CC)CCNc1nc2c(c(=O)[nH]c(=O)n2C)n1CCCc1ccccc1	-3	14	-18	9	-8	.	.
Cn1c2ccc(F)cc2c2nc3ccccc3nc21	17	87*	-22	-12	-3	91*	-4
CCCCC(=O)Nc1cccc(-c2cn3ccccc3n2)c1	-34	27	-20	-23	6	.	.
N#Cc1c(-c2cccc([N+](=O)[O-])c2)nc2n(c1=O)CCS2	-11	40	9	2	-8	.	.
Cc1c(CCOC(=O)c2cc([N+](=O)[O-])cc([N+](=O)[O-])c2)sc[n+]1CCCCS(=O)(=O)[O-]	-4	174*	-11	-2	7	72*	85*
Clc1cccc(Nc2nc(-c3ccncc3)cs2)c1	19	80*	-17	6	-5	33	11
Cc1ccc(C(=O)Oc2cccc(NC(=O)c3cccs3)c2)cc1S(=O)(=O)N1CCOCC1	21	79*	-3	16	-3	32	10
Cc1noc(C)c1CCC(=O)Nc1cc(C(=O)O)ccc1Cl	.	.	.	.	-8	.	.
COc1ccc2nc3sc(C(=O)N4CCN(C)CC4)cc3cc2c1	10	110*	5	-4	-2	35	27*
